Consider one molecule from ChEMBL document CHEMBL1126902, “Synthesis, chemical reactivity, and antitumor evaluation of congeners of carmethizole hydrochloride, an experimental "acylated vinylogous carbinolamine" tumor inhibitor” (J Med Chem, 1993).

As a reminder, the IC50 is the concentration that inhibits the measured activity by half. The low end stands for higher potency, the high end for lower potency.

Assay [1] deals with P388. As to the kind of experiment: Change in tumor cell population in ip implanted P388 Leukemia in mice after administration of compound at 100 mg/kg; toxic. Type of assay: functional, organism-based. Also on record: dose 100 mg/kg. The note with it: Mus musculus. Put shortly: (§1)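 Female Portage-CD2F1 mice were inoculated ip with ascitic fluid holding ca. 5.2×10^6 P388 cells. Dosing was ip on days 1-5, starting 24 h after inoculation, by average body weight, as a solution or suspension in saline plus Tween 80. KE is the net log change in viable tumor cell population from start to end of the treatment period.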

Assay [2] relates to P388. In words: Change in tumor cell population in ip implanted P388 Leukemia in mice after administration of compound at 50 mg/kg; toxic. Set-up: dose 50 mg/kg. The note with it: Mus musculus. Type of assay: functional, organism-based. An outline of the steps:
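P388 leukemia: ascitic fluid with ca. 5.2×10^6 cells inoculated ip into Portage-CD₂F₁ female mice. Drug given ip on days 1-5, starting 24 h after inoculation, dosed by average body weight. Vehicle was saline plus Tween 80, as a solution or suspension. KE = net log change in viable tumor cells from start to end of treatment.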

Assay [3] can be described thus: Concentration required to inhibit tumor growth in […], human breast adenocarcinoma cell line. Type of assay: functional. An outline of the steps: (§2)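 Cells grown in RPMI 1640 with 5% fetal calf serum, 5% NuSerum IV and 20 mM HEPES, seeded and allowed to adhere overnight. Compound dissolved in RPMI-1640 plus HEPES and tested over a 5 log range (10 concentrations) for 72 h. Read-out by sulforhodamine B assay. Median-effect dose derived by nonlinear regression of the concentration-effect curve.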

Assay [4] in a line: Change in tumor cell population in ip implanted LOX amelanotic melanoma in mice after administration of compound at 50 mg/kg. Type of assay: functional, Mus musculus. The settings on record: route intraperitoneal. Put shortly:
(§3)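 Female CD2F1 mice were implanted ip with ascitic fluid holding ca. 1.7×10^6 LOX cells. Dosing was ip on days 1, 5 and 9, starting 24 h after implantation, by exact body weight, as a solution or suspension in saline plus Tween 80, freshly prepared daily. KE is the net log change in viable tumor cells from start to end of treatment. Bracketed KE assumes Poisson survival, with 60-day survivors tumor-free.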

The subject of assay [5] is P388. As to the kind of experiment: Percent increase in life span of dying mice tested in vivo at 50 mg/kg against ip implanted P388 Leukemia in mice. Type of assay: functional. The settings on record: Mus musculus, route intraperitoneal. Put shortly: (§4)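 Portage-CD2F1 female mice inoculated ip with ascitic fluid carrying ca. 5.2×10^6 P388 leukemia cells. Drug given ip daily on days 1-5, starting 24 h after inoculation, dosed by average body weight. %ILS is from the median day of death of dying mice versus controls.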

Assay [6] relates to P388. As to the kind of experiment: Change in tumor cell population in ip implanted P388 Leukemia in mice after administration of compound at 12.5 mg/kg. Type of assay: functional, Mus musculus. The note with it: route intraperitoneal. Put shortly: as §1
Assay [7] deals with P388. As to the kind of experiment: Change in tumor cell population in ip implanted P388 Leukemia in mice after administration of compound at 25 mg/kg. Type of assay: functional, Mus musculus. The note with it: route intraperitoneal. Put shortly:
as §1

Assay [8] is described as follows: Percent increase in life span of dying mice tested in vivo at 50 mg/kg against ip implanted LOX amelanotic melanoma in mice (60-day survivors). The settings on record: Mus musculus, 1440 h, route intraperitoneal. Type of assay: functional. An outline of the steps: (§5)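 Female CD2F1 mice implanted ip with ascitic fluid carrying ca. 1.7×10^6 LOX amelanotic melanoma cells. Drug given ip on days 1, 5 and 9, starting 24 h after implant, dosed by exact body weight; solutions or suspensions made fresh daily. %ILS is from the median day of death of dying mice versus controls, excluding 60-day survivors.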

The test system of assay [9] is P388. In words: Percent increase in life span of dying mice tested in vivo at 100 mg/kg against ip implanted P388 Leukemia in mice. The settings on record: Mus musculus, route intraperitoneal. Type of assay: functional. Put shortly: as §4
Assay [10] deals with P388. In words: Percent increase in life span of dying mice tested in vivo at 12.5 mg/kg against ip implanted P388 Leukemia in mice. The note with it: Mus musculus, route intraperitoneal. Type of assay: functional. An outline of the steps: as §4
Assay [11] in a line: Concentration required to inhibit tumor growth in PSN-1, human pancreatic carcinoma cell line. Type of assay: functional. Put shortly: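 PSN-1 pancreatic carcinoma cells exposed to compound dissolved in RPMI-1640 plus HEPES at its maximum soluble concentration for 72 h. Read-out by sulforhodamine B colorimetric assay.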
Assay [12] deals with P388. As to the kind of experiment: Percent increase in life span of dying mice tested in vivo at 25 mg/kg against ip implanted P388 Leukemia in mice. Type of assay: functional. The note with it: Mus musculus, route intraperitoneal. An outline of the steps:
as §4

The nature of assay [13]: Percent increase in life span of dying mice tested in vivo at 200 mg/kg against ip implanted LOX amelanotic melanoma in mice (60-day survivors). Type of assay: functional. The note with it: Mus musculus, 1440 h, route intraperitoneal. Put shortly: as §5
The subject of another assay is HT-29. In words: Concentration required to inhibit tumor growth in HT29, human colon adenocarcinoma cell line. Type of assay: functional, cell-based. Put shortly: as §2
The next assay deals with L1210 (Mus musculus). As to the kind of experiment: Concentration required to inhibit tumor growth in L1210, murine lymphocytic leukemia cell line.
The test system of a further assay is A549. In words: Concentration required to inhibit tumor growth in A549, human lung carcinoma (NSCLC) cell line. Type of assay: functional, cell-based. Put shortly:
as §2

Another assay has as its system Mus musculus. In words: Change in tumor cell population in ip implanted LOX amelanotic melanoma in mice after administration of compound at 200 mg/kg; toxic. Type of assay: functional, organism-based. Also on record: dose 200 mg/kg. An outline of the steps: as §3
Assay [14] deals with LOX amelanotic melanoma (human). As to the kind of experiment: Change in tumor cell population in ip implanted LOX amelanotic melanoma in mice after administration of compound at 25 mg/kg. The settings on record: route intraperitoneal.
Assay [15] in a line: Change in tumor cell population in ip implanted LOX amelanotic melanoma in mice after administration of compound at 100 mg/kg. Type of assay: functional, Mus musculus. The settings on record: route intraperitoneal. An outline of the steps:
as §3

Assay [16] relates to LOX amelanotic melanoma (human). As to the kind of experiment: Percent increase in life span of dying mice tested in vivo at 25 mg/kg against ip implanted LOX amelanotic melanoma in mice (60-day survivors). The note with it: Mus musculus, 1440 h.
Assay [17] in a line: Percent increase in life span of dying mice tested in vivo at 100 mg/kg against ip implanted LOX amelanotic melanoma in mice (60-day survivors). Type of assay: functional. The settings on record: Mus musculus, 1440 h, route intraperitoneal. Put shortly:
as §5

`CNC(=O)OCc1nc(SC)n(C)c1COC(=O)NC`: the KE result in the assay on P388 [1] is “Toxic”; in the assay with P388 [2] it was “Toxic”; in assay [4], -2.9; in the assay with P388 [6], -1.5; in the assay with P388 [7] it was -4.1; in the assay on Mus musculus, “Toxic”. In addition, the KE in assay [14] is recorded as 0.3; in assay [15] it was -4. In addition, the IC50 in assay [3] was 347 µM; in assay [11], 110 µM; in the assay with HT-29 (Homo sapiens, HT-29) it was 162 µM; in the assay on HT-29 (ht-29) it was 108 µM; in the assay on L1210 (Mus musculus) it was 4.3 µM; with A549, 218 µM. In addition, the ILS at 50 mg/kg was 17% with P388 [5] and 117% in assay [8]. Besides, the ILS at 100 mg/kg is -34% in the assay with P388 [9] and 143% in assay [17]. In the assay with P388 [10], the ILS at 12.5 mg/kg worked out at 59%. Moreover, the ILS at 25 mg/kg with P388 [12] was determined as 96%; in assay [16] it was 34%. Moreover, the ILS at 200 mg/kg in assay [13] was -24%.
